From ChEMBL document CHEMBL1144700, “Synthesis of new N-phenylpyrazole derivatives with potent antimicrobial activity” (2008)
In brackets after ≈: the same amount, converted by molar mass.

Assays:
Assay type in all cases: functional
Candida albicans = assay: Antifungal activity against Candida albicans after 24 hrs by agar diffusion test
Outline: (§1)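 Disc diffusion: organism culture swabbed dry onto prepared agar plates; sterile 9.6 mm discs soaked in compound solution (stock 0.5 g in 10 ml DMF), dried and laid on the inoculated surface. Standard antimicrobial disc placed at the plate centre. Incubation at 37 °C for 24 h.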

Staphylococcus aureus = assay: Antibacterial activity against Staphylococcus aureus after 24 hrs by agar diffusion test; outline: as §1
Pseudomonas aeruginosa = assay: Antibacterial activity against Pseudomonas aeruginosa after 24 hrs by agar diffusion test; outline: as §1
Aspergillus fumigatus [1] = assay: Antifungal activity against Aspergillus fumigatus after 24 hrs by agar diffusion test; outline: as §1
Aspergillus fumigatus [2] = assay: Antifungal activity against Aspergillus fumigatus after 72 hrs
Outline: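 Microwell growth assay with conidia from 48 h Sabouraud agar cultures, final 5 × 10³ conidia per well. Medium-only and fluconazole-range controls included. Incubated at 23 °C for 72 h with growth checked every 24 h, then read as absorbance at 620 nm. Each concentration run in triplicate and the experiment repeated three times.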

Row | Structure (SMILES) | inhibition zone (IZ) (Candida albicans) | inhibition zone (IZ) (Staphylococcus aureus) | inhibition zone (IZ) (Pseudomonas aeruginosa) | inhibition zone (IZ) (Aspergillus fumigatus [1]) | MIC (Aspergillus fumigatus [2])
1 | Cc1c(-c2ccon2)c(C(=O)Nc2ccccc2)nn1-c1ccccc1 | 13 mm/mg | 13 mm/mg | 13 mm/mg | 0 mm/mg | –
2 | Cc1c(-c2cnc3ccccc3n2)c(C(=O)Nc2ccccc2)nn1-c1ccccc1 | 10 mm/mg | 11 mm/mg | 10 mm/mg | 0 mm/mg | –
3 | Cc1c(-c2csc(N)n2)c(C(=O)Nc2ccccc2)nn1-c1ccccc1 | 13 mm/mg | 13 mm/mg | 18 mm/mg | 0 mm/mg | –
4 | Cc1c(C(=O)CC2C(=O)CC(C)(C)CC2=O)c(C(=O)Nc2ccccc2)nn1-c1ccccc1 | 10 mm/mg | 11 mm/mg | 0 mm/mg | 0 mm/mg | –
5 | O=C(N[C@H](CO)[C@H](O)c1ccc([N+](=O)[O-])cc1)C(Cl)Cl [CHLORAMPHENICOL] | – | 21 mm/mg | 20 mm/mg | – | –
6 | Clc1ccc(COC(Cn2ccnc2)c2ccc(Cl)cc2Cl)c(Cl)c1 (centres undefined) [MICONAZOLE] | – | – | – | – | 27.5 µg/mL (≈ 66.1 µM)
7 | CN(C/C=C/C#CC(C)(C)C)Cc1cccc2ccccc12 [TERBINAFINE] | 10 mm/mg | – | – | 10 mm/mg | –
8 | Cc1c(C(=O)/C=C/N(C)C)c(C(=O)Nc2ccccc2)nn1-c1ccccc1 | 15 mm/mg | 14 mm/mg | 14 mm/mg | 0 mm/mg | –
9 | Cc1c(-c2ccccc2)nn2c(-c3c(C(=O)Nc4ccccc4)nn(-c4ccccc4)c3C)ccnc12 | 10 mm/mg | 8 mm/mg | 0 mm/mg | 0 mm/mg | –
10 | Cc1c(-c2ccc(Cl)cc2)nn2c(-c3c(C(=O)Nc4ccccc4)nn(-c4ccccc4)c3C)ccnc12 | 10 mm/mg | 10 mm/mg | 0 mm/mg | 0 mm/mg | –
11 | C[C@@H]1[C@H](O)[C@@H](C)/C=C/C=C/C=C/C=C/C=C/C=C/C=C/[C@H](O[C@@H]2O[C@H](C)[C@@H](O)[C@H](N)[C@@H]2O)C[C@@H]2O[C@](O)(C[C@@H](O)C[C@@H](O)[C@H](O)CC[C@@H](O)C[C@@H](O)CC(=O)O[C@H]1C)C[C@H](O)[C@H]2C(=O)O [AMPHOTERICIN B] | – | – | – | – | 11 µg/mL (≈ 11.9 µM)
12 | CC(=O)c1c(C(=O)Nc2ccccc2)nn(-c2ccccc2)c1C | 15 mm/mg | 21 mm/mg | 17 mm/mg | 0 mm/mg | –
13 | Cc1c(-c2cnc3sc4ccccc4n23)c(C(=O)Nc2ccccc2)nn1-c1ccccc1 | 12 mm/mg | 12 mm/mg | 10 mm/mg | 0 mm/mg | –
14 | Cc1c(-c2ccnc3nncn23)c(C(=O)Nc2ccccc2)nn1-c1ccccc1 | 12 mm/mg | 13 mm/mg | 13 mm/mg | 0 mm/mg | –
15 | Cc1c(C(=O)/C=C/NNC(N)=S)c(C(=O)Nc2ccccc2)nn1-c1ccccc1 | 12 mm/mg | 10 mm/mg | 8 mm/mg | 0 mm/mg | –
16 | Cc1c(-c2cc[nH]n2)c(C(=O)Nc2ccccc2)nn1-c1ccccc1 | 12 mm/mg | 13 mm/mg | 13 mm/mg | 0 mm/mg | –
17 | Cc1c(C(=O)CBr)c(C(=O)Nc2ccccc2)nn1-c1ccccc1 | 16 mm/mg | 18 mm/mg | 20 mm/mg | 12 mm/mg | 25 µg/mL (≈ 62.8 µM)
